TAAR1 agonist = human TAAR1 agonists, primary screen, Fluo-8 calcium fluorescence, CHO RD-HGA16 cells. 360,000 tested, 0.99% active. vehicle wells 0%, saturating PEA agonist 100%. activation, % at 3 µM;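 active means activation above the mean activation of all test compounds in the run plus 3 SD, cut at about 38% in these data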
Target sequence (Q96RJ0 whole entry, looked up): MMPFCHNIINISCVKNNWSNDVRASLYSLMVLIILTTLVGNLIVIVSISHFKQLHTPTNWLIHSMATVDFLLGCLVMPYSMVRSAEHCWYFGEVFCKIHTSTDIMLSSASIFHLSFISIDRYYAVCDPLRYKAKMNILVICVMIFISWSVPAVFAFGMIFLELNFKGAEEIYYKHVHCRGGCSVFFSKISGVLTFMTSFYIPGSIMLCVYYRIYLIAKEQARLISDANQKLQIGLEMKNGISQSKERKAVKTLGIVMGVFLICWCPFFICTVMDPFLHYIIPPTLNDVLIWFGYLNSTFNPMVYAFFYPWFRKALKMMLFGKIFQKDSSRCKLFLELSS
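Test system: RD-HGA16 (CHO) cells co-expressing Gα16 and hTAAR1 | Doses: Single dose, 3 µM | Schedule: 17-24 h seeding, 75 min 37 °C dye, 30 min RT | Evaluation: % activation from peak over basal fluorescence ratio, DMSO-to-PEA scaled | Technique: Kinetic Fluo-8 calcium fluorescence | Benchmarks: Low control DMSO, high control PEA (EC100)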
OX1R antag-1 = antagonists of human orexin 1 receptor (OX1R); inhibition, % at 6.6 µM; AID 485270, 2010; Orexin/Hypocretin receptor type 1 (Homo sapiens), O43613; 330,000 tested, 1.8% active; OX1R-expressing cells, FRET antagonist read-out; in the data active means inhibition mostly above about 38%, no sharp cut-off; inactive means mostly below about 40%;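 further: 0% = agonist challenge alone and 100% = reference antagonist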
TAAR1 antag = human TAAR1 antagonists, primary screen, Fluo-8 calcium fluorescence, CHO RD-HGA16 cells; Trace amine-associated receptor 1 (Homo sapiens), Q96RJ0; 360,000 tested, 1.5% active; AID 624466, 2012; antagonist; inhibition, % at 3 µM;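 active means inhibition above a per-plate cutoff, the mean inhibition of test compounds on that plate plus 3 SD, cut at about 49% in these data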;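 further: 0% = DMSO plus EC80 beta-PEA response and 100% = DMSO alone without agonist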
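Test system – hTAAR1-expressing CHO RD-HGA16 cells, Gα16-coupled · Reagent – β-PEA at EC80 concentration, post-compound challenge · Compound dosing – 3 µM, single point · Timing – 140 s kinetic read after compound, 140 s after agonist · Detection – Fluo-8 intracellular calcium dye fluorescence, real-time kinetic reads · Control set – DMSO and EC80 PEA controls · Repeats – n of 1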
OX1R antag-2 = OX1R (HCRTR1) antagonists, primary screen, fluorescence, CHO/OX1R cells, Fluo-8 calcium, orexin A | 330,000 tested, 0.43% active | Fluo-8 calcium fluorescence | inhibition, % at 5 µM | Orexin/Hypocretin receptor type 1 (Homo sapiens), O43613 | AID 434989, 2010;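 active means inhibition above its plate's threshold, mean inhibition of all tested compounds on the plate plus 3 SD, cut at about 37% in these data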;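 further: 0% = orexin A challenge wells and 100% = SB-334867-A antagonist wells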
CHO parental Ca = ATP-evoked calcium signal inhibitors, parental CHO, primary screen, counter-screen for OX1R antagonist project, cell-based, fluorescence, Fluo-8 calcium dye; parental CHO-K1, ATP-induced calcium, Fluo-8 fluorescence; inhibition, % at 5.6 µM; 330,000 tested, 0.63% active; AID 463079, 2010;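 active means inhibition above that plate's mean sample inhibition plus 3 SD, cut at about 26% in these data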;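 further: 0% = ATP-challenged DMSO wells and 100% = DMSO wells without ATP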
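Material: Parental CHO cells | Reagent: ATP | Compound dosing: Single nominal dose of 5.6 µM per compound | Detection: Intracellular calcium via Fluo-8 no-wash fluorescent dye | Read-out: % inhibition of ATP-induced calcium mobilization | Benchmarks: Low control ATP plus DMSO, high control DMSO only | Replicates: Singlicate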
GPR7 antagonist = GPR7 receptor antagonists, primary screen, cell-based, fluorescence, single concentration | GPR7-expressing cells, fluorescence antagonist assay | 290,000 tested, 1.1% active | inhibition, % at 4.4 µM; in the data active means inhibition above about 16%, passing the limit was not always enough;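 further: cells stimulated with the agonist NPW; 0% = agonist with vehicle and 100% = vehicle without agonist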
Target sequence (P48145 whole entry, looked up): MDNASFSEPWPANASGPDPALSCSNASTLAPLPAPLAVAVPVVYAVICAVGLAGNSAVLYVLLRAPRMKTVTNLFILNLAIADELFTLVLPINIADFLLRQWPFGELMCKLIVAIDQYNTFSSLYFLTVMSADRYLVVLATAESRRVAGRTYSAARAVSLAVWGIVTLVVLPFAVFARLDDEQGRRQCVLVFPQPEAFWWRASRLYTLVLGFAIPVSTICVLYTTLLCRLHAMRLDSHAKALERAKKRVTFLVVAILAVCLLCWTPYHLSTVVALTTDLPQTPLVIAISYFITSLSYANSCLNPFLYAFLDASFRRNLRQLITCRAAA
An asterisk follows results filed as active. A selection: hits, their analogues and other compounds. The true share with any hit is near 4.6%.

How did COc1cccc(Nc2nnc(SCC(=O)Nc3sccc3C(N)=O)s2)c1 do in these assays?
TAAR1 agonist: 12; OX1R antag-1: 63; TAAR1 antag: 68*; OX1R antag-2: 15; CHO parental Ca: 1; GPR7 antagonist: 12

What do the screens show for `Cc1ccc(-c2nc3cccnc3o2)cc1NC(=O)COc1ccc(C(C)(C)C)cc1`?
TAAR1 agonist: 17; OX1R antag-1: 63; TAAR1 antag: 69*; OX1R antag-2: 37; CHO parental Ca: 40*; GPR7 antagonist: -20

Results for COc1ccc(NC(=S)N(CCCN2CCCC2)Cc2cccn2Cc2ccc(Cl)cc2)cc1Cl ?
TAAR1 agonist: 40*; OX1R antag-1: 11; TAAR1 antag: 36; OX1R antag-2: -4; CHO parental Ca: 5; GPR7 antagonist: 19*

What do the screens show for `COc1cc(/C=C2\SC(=S)NC2=O)ccc1OS(=O)(=O)c1ccccc1`?
OX1R antag-1: 80*; OX1R antag-2: 10; CHO parental Ca: 11; GPR7 antagonist: -6

What do the screens show for `CCOC(=O)N(C)[C@H]1C[C@H]2c3[nH]c4c(-c5ccccc5)cccc4c3CCN2C(=O)[C@H]1[C@H](C)O`?
TAAR1 agonist: 3; TAAR1 antag: 13

What do the screens show for `COc1cc(Br)cc(C=Nc2cccc(C(F)(F)F)c2)c1O`?
TAAR1 agonist: 4; OX1R antag-1: -5; TAAR1 antag: -15; OX1R antag-2: 1; CHO parental Ca: 19; GPR7 antagonist: -7

How did CC(=O)Nc1cccc(NC(=O)Cc2nc(-c3ccccc3)sc2-c2ccc(C)cc2)c1 do in these assays?
TAAR1 agonist: -1; OX1R antag-1: 68*; TAAR1 antag: 3; OX1R antag-2: 13; CHO parental Ca: -2; GPR7 antagonist: 16

What do the screens show for `CC(C)c1ccc(CC(=O)N2CCC2(C)C(=O)Nc2ccc3c(c2)OCCO3)cc1` (stereo unspecified)?
TAAR1 agonist: -1; TAAR1 antag: 4

What do the screens show for `COc1cc(S(=O)(=O)NCc2ccncc2)ccc1Br`?
TAAR1 agonist: 2; OX1R antag-1: 8; TAAR1 antag: 5; OX1R antag-2: 11; CHO parental Ca: 31*; GPR7 antagonist: 3

What do the screens show for `CCc1ccc(NC(=O)N2CCC(c3ccccc3)C2)cc1` (stereo unspecified)?
TAAR1 agonist: 0; OX1R antag-1: 11; TAAR1 antag: -12; OX1R antag-2: -7; CHO parental Ca: -19; GPR7 antagonist: -10

Results for Cc1nn(C)c(Nc2ccc(Br)cc2)c1Br ?
TAAR1 agonist: 6; OX1R antag-1: 50; TAAR1 antag: 8; OX1R antag-2: 40*; CHO parental Ca: 71*; GPR7 antagonist: 8

What do the screens show for `Cc1cc(=O)oc2c(C)c(OCC(=O)Nc3cccnc3)ccc12`?
TAAR1 agonist: 4; OX1R antag-1: 5; TAAR1 antag: -7; OX1R antag-2: -13; CHO parental Ca: -12; GPR7 antagonist: -2

How did O=C1c2cccc3c([N+](=O)[O-])ccc(c23)C(=O)N1O do in these assays?
TAAR1 agonist: -2; OX1R antag-1: 21; TAAR1 antag: -40; OX1R antag-2: -14; CHO parental Ca: -2; GPR7 antagonist: 17

What do the screens show for `NS(=O)(=O)c1ccc(CCNC(=O)COC(=O)CCSc2ccc(Cl)cc2)cc1`?
TAAR1 agonist: 7; OX1R antag-1: 5; TAAR1 antag: 22; OX1R antag-2: -2; CHO parental Ca: -1; GPR7 antagonist: -9

Results for O=C1N=C(N2CCOCC2)S/C1=C\c1ccc(OS(=O)(=O)c2ccccc2)cc1 ?
TAAR1 agonist: 10; OX1R antag-1: 2; TAAR1 antag: 15; OX1R antag-2: -33; CHO parental Ca: -14; GPR7 antagonist: 7

How did S=C(NCCc1ccc(Cl)cc1)Nc1ccc(Cl)cc1Cl do in these assays?
TAAR1 agonist: 2; OX1R antag-1: 59; TAAR1 antag: 49*; OX1R antag-2: 6; CHO parental Ca: 15; GPR7 antagonist: -1

How did CC(=O)c1ccc(NC(=O)Nc2ccc(NS(=O)(=O)c3ccc(C)cc3)cc2)cc1 do in these assays?
TAAR1 agonist: 6; OX1R antag-1: 10; TAAR1 antag: 56*; OX1R antag-2: 24; CHO parental Ca: -3; GPR7 antagonist: 11

How did Cc1ccc(NC(=O)CSc2cccc[n+]2[O-])c([N+](=O)[O-])c1 do in these assays?
TAAR1 agonist: 1; OX1R antag-1: 69*; TAAR1 antag: -31; OX1R antag-2: -1; CHO parental Ca: -1; GPR7 antagonist: -6

How did N#Cc1ccccc1NC(=O)CN1C(=O)NC(Cc2c[nH]c3ccccc23)C1=O (stereo unspecified) do in these assays?
TAAR1 agonist: 2; OX1R antag-1: 6; TAAR1 antag: -8; OX1R antag-2: 17; CHO parental Ca: -2

Results for CCC(=O)c1ccc(OCC(=O)Nc2cccc(S(=O)(=O)N(C)c3ccccc3)c2)cc1 ?
TAAR1 agonist: 16; OX1R antag-1: 27*; TAAR1 antag: 76*; OX1R antag-2: 77*; CHO parental Ca: 44*

Results for COc1cc(NC(=O)COc2cccc3c2OC(C)(C)C3)cc(OC)c1OC ?
TAAR1 agonist: 13; OX1R antag-1: 24; TAAR1 antag: 59*; OX1R antag-2: 26; CHO parental Ca: 7

How did CCn1cc(C(=O)NCC2CCCO2)c2cc(OC)c(OC)cc2c1=O (stereo unspecified) do in these assays?
TAAR1 agonist: 14; OX1R antag-1: 5; TAAR1 antag: -1; OX1R antag-2: -3; CHO parental Ca: -12; GPR7 antagonist: -7

How did Cc1sc(NC(=O)c2ccco2)c(C(c2cccnc2)N2CCN(CCO)CC2)c1C (stereo unspecified) do in these assays?
TAAR1 agonist: 2; OX1R antag-1: 1; TAAR1 antag: -4; OX1R antag-2: -25; CHO parental Ca: -17; GPR7 antagonist: -10

Results for NC(Cc1ccc(C(F)(F)F)cc1)c1csc(Nc2ncccn2)n1 (stereo unspecified) ?
TAAR1 agonist: 19; TAAR1 antag: 9

What do the screens show for `CCOc1ccc(-c2c(=O)n(O)c3ccccc3[n+]2[O-])cc1`?
TAAR1 agonist: 0; OX1R antag-1: 8; TAAR1 antag: -4; OX1R antag-2: -4; CHO parental Ca: -4; GPR7 antagonist: -12

What do the screens show for `Nc1cc2c(cc1[N+](=O)[O-])OCCO2`?
TAAR1 agonist: 2; OX1R antag-1: 49*; TAAR1 antag: 1; OX1R antag-2: -18; CHO parental Ca: -14; GPR7 antagonist: -3

What do the screens show for `O=C(CSc1nc2ccc([N+](=O)[O-])cc2[nH]1)c1ccc2ccccc2c1`?
TAAR1 agonist: 7; OX1R antag-1: 34; TAAR1 antag: 52*; OX1R antag-2: -19; CHO parental Ca: 1; GPR7 antagonist: -14

Compound activity from PubChem BioAssay.
